From PubChem
A selection: hits, their analogues and other compounds. The true share with any hit is near 3.7%.
KCNK3 block = human KCNK3 channel inhibition, primary screen. actives 0.84% (n = 340,000). O14649. B-score at 10 µM. CHO-KCNK3 thallium flux, FluxOR fluorescence; hits give low values;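 active = B-score under library mean minus 4 SD, starting fluorescence ratio at most library mean plus 5 SD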;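 note: more negative B-score means stronger inhibition of thallium flux through KCNK3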
hERG protect = compounds protecting human hERG from proarrhythmic drug block; Q12809; CHO-hERG, FluxOR thallium flux, dofetilide IC70 present; activation (rescue from dofetilide block), less the hit threshold, % at 10 µM; actives 0.51% (n = 310,000); AID 1511;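 active = activation above the mean of controls blocked by dofetilide plus 5 SD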;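 note: thallium influx through hERG after potassium depolarization seen as dye fluorescence rise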
KCNK9 block = inhibitors of human KCNK9 two-pore domain potassium channel. Q9NPC2. HEK293 KCNK9, FluxOR thallium flux fluorescence; hits give low values. B-score at 10 µM. actives 1.2% (n = 310,000). AID 488922;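 active = ratio B-score over 3 SD below the library mean, with starting fluorescence within 5 SD of its mean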;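 note: negative B-score means less thallium flux so channel inhibition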
Kir21 block = blocks the mouse Kir2.1 inward-rectifier potassium channel. P35561. HEK293-Kir2.1, FluxOR thallium flux fluorescence; hits give low values. B-score at 10 µM. actives 0.85% (n = 310,000);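 active = fluorescence ratio B-score at or below minus 3 SD of library scores, with starting-brightness B-score within 2 SD, cut at about -4.2 in these data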;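 note: channel flux triggered by added potassium and thallium sulfate stimulus; B-score of peak minus minimum fluorescence over baseline after thallium stimulus; more negative B-score means stronger Kir2.1 block with less thallium influx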
KCNQ1 act = potentiates or activates the human KCNQ1 potassium channel. CHO-K1 KCNQ1, thallium flux FluxOR fluorescence; hits give high values. actives 0.35% (n = 310,000). P51787. B-score at 10 µM;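 active = fluorescence ratio B-score, a plate-corrected score, at least three library SD, with initial intensity B-score within 5 SD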
Target sequence (P51787 whole entry, looked up): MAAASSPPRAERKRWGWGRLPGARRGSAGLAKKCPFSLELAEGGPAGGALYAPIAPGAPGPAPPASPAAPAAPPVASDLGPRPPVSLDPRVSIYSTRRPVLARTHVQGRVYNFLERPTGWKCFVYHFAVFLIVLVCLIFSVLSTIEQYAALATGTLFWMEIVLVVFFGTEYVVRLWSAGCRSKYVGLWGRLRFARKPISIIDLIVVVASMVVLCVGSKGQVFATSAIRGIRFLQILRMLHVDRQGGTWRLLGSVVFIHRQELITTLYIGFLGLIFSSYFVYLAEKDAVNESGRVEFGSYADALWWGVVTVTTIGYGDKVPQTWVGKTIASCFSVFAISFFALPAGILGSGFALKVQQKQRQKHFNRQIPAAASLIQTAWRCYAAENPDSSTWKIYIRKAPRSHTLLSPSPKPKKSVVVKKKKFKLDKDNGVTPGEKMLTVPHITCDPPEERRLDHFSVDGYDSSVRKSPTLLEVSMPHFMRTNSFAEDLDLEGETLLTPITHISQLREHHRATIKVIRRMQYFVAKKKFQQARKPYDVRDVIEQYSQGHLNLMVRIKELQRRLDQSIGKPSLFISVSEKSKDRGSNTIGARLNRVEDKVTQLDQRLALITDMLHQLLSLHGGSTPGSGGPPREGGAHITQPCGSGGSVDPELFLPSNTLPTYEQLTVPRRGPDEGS
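Test system: CHO-K1 cells stably expressing KCNQ1 / Medium: assay buffer / Also added: depolarizing K+/Tl+ stimulus, K2SO4 and Tl2SO4 each 12.5 mM in 5x stock / Incubation: 90 min dye loading and 20 min compound exposure, both at room temperature / Signal: thallium influx via FluxOR fluorescence, kinetic imaging / Evaluation: B score of baseline-normalized fluorescence ratio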
KCNQ1 block = human KCNQ1 channel inhibition; CHO-K1 KCNQ1, FluxOR thallium flux fluorescence; hits give high values; B-score at 10 µM; actives 1.3% (n = 310,000);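 active = compounds whose thallium flux B-score, printed positive for inhibition, exceeds three library SD while starting fluorescence stays within three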;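 note: channel opened by potassium depolarization with thallium stimulus after 20 min compound exposure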
* = called active by the depositor.

Results for Cc1ccc2c(c1)N(S(=O)(=O)c1ccc(F)cc1)C(C(C)(C)C)CO2 (stereo not drawn) ?
KCNK3 block: inactive; hERG protect: -10.9; KCNK9 block: inactive; Kir21 block: -0.53; KCNQ1 act: inactive; KCNQ1 block: 7*

What do the screens show for `CCOC(=O)c1cnn(-c2nc(SC)nc3sc4c(c23)CCC4)c1N`?
KCNK3 block: inactive; hERG protect: -14.4; KCNK9 block: -7.77*; Kir21 block: 0.26; KCNQ1 act: inactive; KCNQ1 block: inactive

Results for COc1ccc(C(=O)Nc2ccccc2N2CCN(C(=O)c3ccccc3)CC2)cc1Br ?
KCNK3 block: inactive; hERG protect: -22.9; KCNK9 block: inactive; Kir21 block: 0.02; KCNQ1 act: inactive; KCNQ1 block: inactive

Results for CCCCOC(=O)Cn1c(=O)n(CC(=O)OCCCC)c2ccccc21 ?
KCNK3 block: inactive; hERG protect: -7.4; KCNK9 block: inactive; Kir21 block: -6.07*; KCNQ1 act: inactive; KCNQ1 block: inactive

How did CCN(CC)CCCCN1c2ccccc2Sc2ccccc21 do in these assays?
KCNK3 block: inactive; hERG protect: -13.9; KCNK9 block: inactive; Kir21 block: -5.8*; KCNQ1 act: inactive; KCNQ1 block: inactive

Results for Cc1cccc(OCc2n[nH]c(=S)n2C2CCCCC2)c1 ?
KCNK3 block: inactive; hERG protect: -1.5; KCNK9 block: inactive; Kir21 block: -0.36; KCNQ1 act: 8*; KCNQ1 block: inactive

Results for O=c1oc2cc(Cl)ccc2n1CSc1nc2ccccc2s1 ?
KCNK3 block: inactive; hERG protect: -7.7; KCNK9 block: -6.6*; Kir21 block: 1.79; KCNQ1 act: inactive; KCNQ1 block: inactive

Results for O=C(O)c1ccc(N2C(=O)CC(N3CCN(c4ccc(Cl)cc4)CC3)C2=O)cc1 (stereo not drawn) ?
KCNK3 block: inactive; hERG protect: 0.1; KCNK9 block: inactive; Kir21 block: 1.05; KCNQ1 act: inactive; KCNQ1 block: inactive

How did COCCN(C(=O)COC(=O)CSc1ccc2ccccc2c1)c1c(N)n(Cc2ccccc2)c(=O)[nH]c1=O do in these assays?
KCNK3 block: inactive; hERG protect: -15.5; KCNK9 block: inactive; Kir21 block: 1.02; KCNQ1 act: inactive; KCNQ1 block: inactive

What do the screens show for `O=C(COC(=O)C1CCN(S(=O)(=O)c2cccs2)CC1)c1cc2ccccc2o1`?
KCNK3 block: inactive; hERG protect: -8.9; KCNK9 block: -7.8*; Kir21 block: -0.58; KCNQ1 act: inactive; KCNQ1 block: inactive

What do the screens show for `CCN1C(=O)c2ccccc2S(=O)c2ccc(C(=O)N3CCOCC3)cc21` (stereo not drawn)?
KCNK3 block: inactive; hERG protect: -9.1; KCNK9 block: inactive; Kir21 block: -0.44; KCNQ1 act: inactive; KCNQ1 block: inactive

What do the screens show for `Cc1c(C#N)c2ccccc2n1C`?
KCNK3 block: inactive; hERG protect: -7.9; KCNK9 block: inactive; Kir21 block: -1.45; KCNQ1 act: inactive; KCNQ1 block: inactive

Results for O=[N+]([O-])c1ccc2nc(-c3ccc(Cl)cc3)[nH]c2c1 ?
KCNK3 block: inactive; hERG protect: -8.1; KCNK9 block: inactive; Kir21 block: -1.37; KCNQ1 act: inactive; KCNQ1 block: 6*

How did Cc1cc(Br)cc(Cl)c1OCC(=O)N1CCN(C(=O)c2ccco2)CC1 do in these assays?
KCNK3 block: inactive

Results for Cc1nn(C(=O)c2cccc([N+](=O)[O-])c2)c(C)c1Sc1ccccc1 ?
KCNK3 block: inactive; hERG protect: -6.6; KCNK9 block: inactive; Kir21 block: -4.35*; KCNQ1 act: inactive; KCNQ1 block: inactive

How did O=C(Nc1cccc(F)c1)c1ccc(Br)o1 do in these assays?
KCNK3 block: inactive; hERG protect: -6.9; KCNK9 block: inactive; Kir21 block: -0.36; KCNQ1 act: inactive; KCNQ1 block: inactive

Results for Cc1ccc(S(=O)(=O)N2CCN(C(=O)COC(=O)c3cccc(Cl)c3)CC2)c(C)c1 ?
KCNK3 block: inactive

What do the screens show for `Cc1c(N=Cc2cc(Br)cc(Br)c2O)cccc1C(=O)O`?
KCNK3 block: inactive; hERG protect: -24.7; KCNK9 block: inactive; Kir21 block: 2.55; KCNQ1 act: 10*; KCNQ1 block: inactive

What do the screens show for `CCOC(=O)N1CCN(c2nc3ccccc3nc2C(C#N)C(=O)NCCc2ccccc2)CC1` (stereo not drawn)?
KCNK3 block: inactive; hERG protect: -13.9; KCNK9 block: inactive; Kir21 block: 0.38; KCNQ1 act: inactive; KCNQ1 block: 8*

Results for CCCCC(CC)CNS(=O)(=O)c1ccc2c(c1)CCN2C(=O)CCC(=O)O (stereo not drawn) ?
KCNK3 block: inactive; hERG protect: -12.0; KCNK9 block: inactive; Kir21 block: -8.02*; KCNQ1 act: inactive; KCNQ1 block: inactive

How did Nn1c(SCC(=O)Nc2ccccc2)nnc1C1CCCCC1 do in these assays?
KCNK3 block: inactive; hERG protect: -6.6; KCNK9 block: inactive; Kir21 block: -1.41; KCNQ1 act: inactive; KCNQ1 block: inactive

Results for CN1CCC(Oc2ccccc2Sc2ccc(C(F)(F)F)cc2)CC1 ?
KCNK3 block: inactive; hERG protect: -16.2; KCNK9 block: inactive; Kir21 block: -11*; KCNQ1 act: inactive; KCNQ1 block: inactive

What do the screens show for `COc1ccc(Cl)cc1NC(=O)CN(C)C(=O)c1cc2c(F)cccc2s1`?
KCNK3 block: -8.76*

Results for Cc1ccc(C)c(CNS(=O)(=O)c2c(C)[nH]c(C)c2C(=O)N2CCCCC2)c1 ?
KCNK3 block: inactive; hERG protect: -9.7; KCNK9 block: inactive; Kir21 block: -1.07; KCNQ1 act: inactive; KCNQ1 block: inactive

Results for CN1CCC(OC(=O)c2ccccc2)CC1 ?
KCNK3 block: inactive; hERG protect: -6.3; KCNK9 block: inactive; Kir21 block: 0.23; KCNQ1 act: inactive; KCNQ1 block: inactive

How did O=C(Nc1ccc(OCC(F)(F)C(F)F)c(C(F)(F)F)c1)c1ccccc1 do in these assays?
KCNK3 block: inactive; hERG protect: -8.3; KCNK9 block: inactive; Kir21 block: 0.73; KCNQ1 act: inactive; KCNQ1 block: inactive

What do the screens show for `CCCCCc1cc(O)c2c(C)cc(=O)oc2c1`?
KCNK3 block: inactive; hERG protect: -15.2; KCNK9 block: inactive; Kir21 block: -0.48; KCNQ1 act: inactive; KCNQ1 block: inactive

How did Nc1nonc1-n1nnc(C(=O)N/N=C/c2ccncc2)c1CSc1ccccc1 do in these assays?
KCNK3 block: inactive; hERG protect: -3.5; KCNK9 block: inactive; Kir21 block: -2.52; KCNQ1 act: inactive; KCNQ1 block: inactive
